The results in this text go back to ChEMBL document CHEMBL1129364, “Pyrrolobenzothiazepinones and pyrrolobenzoxazepinones: novel and specific non-nucleoside HIV-1 reverse transcriptase inhibitors with antiviral activity” (J Med Chem, 1996).

Activity calls are given as the source filed them. The calls are words filed in the database; no cut-off is given here.

Test [1] can be described thus: Effective concentration against 50% survival of HIV -1 infected cells relative to uninfected untreated control (in vitro anti HIV-1 activity); NA ='Not active'. The format is functional, Human immunodeficiency virus 1. In outline: (§1)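 HIV-1-infected CEM T4 lymphocytes were scored for protection from cell death. […] An AZT-treated positive control was run at the same time.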

Test [2] addresses Human immunodeficiency virus type 1 reverse transcriptase (Human immunodeficiency virus 1, UniProt Q72547). Description: (§2) Compound was tested for Inhibition of HIV-1 RT activity. In outline:
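Recombinant HIV-1 RT (0.1 unit), 37 °C for 30 min in 50 mM Tris·HCl pH 8.2, 1 mM DTT, 80 mM KCl, 12 mM MgCl2, 0.01% Triton X-100. Template-primer poly(rA)/(dT)12-18 with [3H]dTTP or poly(rC)/(dG)12-18 with [3H]dGTP. Compounds added in DMSO (10% final). Stopped with 20% TCA; precipitate counted. IC50 is the mean of at least three experiments.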

Test [3] has as its system Human immunodeficiency virus 1. Description: Effective dose against HIV-1 (IIIB strain); NA ='Not active'. The format is functional, organism-based. In outline: (§3)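 ED50 measured against a panel of viruses in MT-2, MT-4 and CEM-SS cells. The panel comprised HIV-1 (6S) and (6R), the pyridinone-resistant strain A-17, HIV-1 IIIB, HIV-1 RF, a diphenyl sulfone-resistant HIV, N119, SIV MAC 251 and HIV-2 ROD.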

Test [4] relates to MT2. Kind of test: IC50 value determined from the inhibition of HIV strain AZT-sensitive activity tested on MT-2 cell lines. The format is functional, cell-based. The conditions noted are these: Homo sapiens.
Test [5] deals with MT2. Kind of test: ED50 value determined from the inhibition of HIV strain AZT-sensitive activity tested on MT-2 cell lines. The format is functional. The conditions noted are these: Homo sapiens, read-out: ED50 (the source's name).
The test system of test [6] is CEM-SS. Description: Cytotoxic concentration against 50% survival of uninfected untreated control CEM-SS cells. The format is cell-based. The conditions noted are these: Homo sapiens.
Test [7] relates to Human immunodeficiency virus 1. Kind of test: Effective dose against AZT resistant strain; NA ='Not active'. The format is functional, organism-based.
Test [8] deals with Human immunodeficiency virus 1. Description: Inhibitory activity against HIV-1 (A-17 cell lines); NA ='Not active'. The format is functional, organism-based. In outline:
as §3

Test [9] can be described thus: (§4) Effective concentration against 50% survival of HIV -1 infected cells relative to uninfected untreated control (in vitro anti HIV-1 activity). The format is functional. The conditions noted are these: Human immunodeficiency virus 1. In outline:
as §1

Test [10] deals with Human immunodeficiency virus 2. Kind of test: Inhibitory activity against HIV-2 (ROD); NA ='Not active'. The format is functional, organism-based. In outline: as §3
Test [11] is described as follows: Selective index is the ratio between IC50 and EC50. The format is functional. In outline: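 Selectivity index calculated as CEM-SS cytotoxic IC50 divided by anti-HIV-1 EC50.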
The subject of test [12] is Human immunodeficiency virus 1. Description: In vitro inhibitory activity against HIV-1 (A-17) HIV strain; NT ='Not active'. The format is functional, organism-based. In outline:
as §3

The nature of test [13]: Selectivity index is the ratio between IC50 and ED50 from HIV-1 (6R) on MT-4 cell lines. The format is functional, MT4.
Test [14] deals with MT4. Kind of test: ED50 value determined from the inhibition of HIV strain HIV-1 (6R), activity tested on MT-4 cell lines. The format is functional. The conditions noted are these: Homo sapiens, read-out: ED50 (the source's name).
For test [15], the system named is MT4. Description: ED50 value determined from the inhibition of HIV strain HIV-1(IIIB), activity tested on MT-4 cell lines. The format is functional. The conditions noted are these: Homo sapiens, read-out: ED50 (the source's name).
Test [16] concerns MT4. Kind of test: ED50 value determined from the inhibition of HIV strain AZT-sensitive activity tested on MT-4 cell lines. The conditions noted are these: Homo sapiens, read-out: ED50 (the source's name). The format is functional.
The subject of test [17] is MT4. Kind of test: IC50 value determined from the inhibition of HIV strain HIV-1(IIIB), activity tested on MT-4 cell lines. The format is functional, cell-based. The conditions noted are these: Homo sapiens.
A short description of test [18]: Selective index is the ratio between IC50 and EC50 from CEM-SS cells. The format is functional.
Test [19] deals with CEM-SS. Description: IC50 value determined from the inhibition of HIV strain HIV-1 RF, activity tested on CEM-SScell lines. The format is functional, cell-based. The conditions noted are these: Homo sapiens. In outline: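 Cell-protection assay: HIV-1-infected T4 lymphocytes (CEM-SS) scored for survival. The value is the drug concentration giving 50% survival of infected cells relative to uninfected untreated controls. An AZT-treated positive control was run at the same time under identical conditions. Details follow a previously reported procedure.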

The subject of test [20] is CEM-SS. Description: ED50 value determined from the inhibition of HIV strain HIV-1 RF, activity tested on CEM-SS cell lines. The format is functional. The conditions noted are these: Homo sapiens, read-out: ED50 (the source's name).
In test [21] the test system is MT4. Description: IC50 value determined from the inhibition of HIV strain HIV-1 (6R), activity tested on MT-4 cell lines. The format is functional, cell-based. The conditions noted are these: Homo sapiens.
Test [22] concerns MT4. Kind of test: IC50 value determined from the inhibition of HIV strain AZT-sensitive activity tested on MT-4 cell lines. The format is functional, cell-based. The conditions noted are these: Homo sapiens.
The nature of test [23]: Selectivity index is the ratio between IC50 and ED50 from HIV-1 (IIIB) on MT-4 cell lines. The format is functional, MT4.
Test [24] has as its system Human immunodeficiency virus 2. Description: In vitro inhibitory activity against HIV-2 (ROD) HIV strain; NT ='Not active'. The format is functional, organism-based. In outline: as §3
Test [25] is described as follows: SI - selectivity index determined from the ratio of IC50 to the ED50 determined on MT-4 cell lines of AZT-sensitive HIV strain. The format is functional, MT4.
Test [26] addresses Human immunodeficiency virus type 1 protease (Human immunodeficiency virus 1, UniProt Q72874). The description is as §2. In outline:
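Recombinant HIV-1 RT (0.1 unit) was incubated 30 min at 37 °C in 50 mM Tris·HCl pH 8.2 with 1 mM DTT, 80 mM KCl, 12 mM MgCl2 and 0.01% Triton X-100. Template-primer was poly(rA)/(dT)12-18 with [3H]dTTP or poly(rC)/(dG)12-18 with [3H]dGTP. DMSO was 10% final. Reactions were stopped with TCA and precipitated radioactivity counted. IC50 is the mean of at least three experiments.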

Test [27] in a line: Effective concentration against 50% survival of HIV -1 infected cells relative to uninfected untreated control (in vitro anti HIV-1 activity); NA =' Not active'. The format is functional, Human immunodeficiency virus 1. In outline:
as §1

Test [28] deals with CEM-SS. The description is as §4. The format is functional, cell-based. The conditions noted are these: Homo sapiens. In outline:
as §1

Take `CCC1(c2ccccc2)Sc2ccc(C)cc2-n2cccc2C1=O` (stereo unspecified): the concentration for half-maximal inhibition (IC50) result is “Not Active” in test [1] and above 600 µM in [2].
As to `C=CCC1(CC)Oc2ccccc2-n2cccc2C1=O` (stereo unspecified), the half-inhibitory concentration (IC50) in test [2] was determined as 5 µM.
The same measure, in the same setting: the result for `O=C1c2cccn2-c2ccccc2OC1c1ccc2ccccc2c1` (stereo unspecified) reads above 300 µM.
With `CCC1(c2ccccc2)Sc2ccccc2-n2cccc2C1=O` (stereo unspecified), the result in [3], in [7], in [8] and in test [10] was inactive. Moreover, the half-inhibitory concentration (IC50) with MT2 [4] came out at 110 µM; in the test with CEM-SS [6], 100 µM; in test [2], 15 µM. Besides, the results for the EC50 (in the test with MT2 [5]; in test [9]) were 8.7 µM and 1.8 µM, respectively. Besides, the SI in test [11] turned out to be 55.2.
With `CCC1(c2ccccc2)Sc2c(Cl)cccc2-n2cccc2C1=O` (stereo unspecified), the IC50 in [2] came to 500 µM.
Consider `CCC1(c2ccc3ccccc3c2)Oc2ccccc2-n2cccc2C1=O` (stereo unspecified), for which the half-inhibitory concentration (IC50) with CEM-SS [6] came to 37.3 µM; in [2] it was 0.5 µM. The EC50 in test [9] stood at 0.85 µM. Further, the SI in test [11] was found to be 44.
`CCc1cc(NCc2nc3c(Cl)ccc(Cl)c3o2)c(O)nc1C` [L-697661] displayed a concentration for half-maximal inhibition (IC50) in test [2] of 0.15 µM.
With `CCC1(c2ccccc2)Oc2ccccc2-n2cccc2C1=O` (stereo unspecified), the outcome in test [12] and in [24] was inactive. Further, the SI turned out to be 1.7 in test [13], 10.4 in [18], 25 in test [23] and 8 in test [25]. Besides, the EC50 in the test with MT4 [14] stood at 1.6 µM; in the test on MT4 [15] it was 0.13 µM; in the test on MT4 [16] it was 0.42 µM; in the test with CEM-SS [20], 0.12 µM; in test [9], 0.47 µM. The concentration for half-maximal inhibition (IC50) was 3.31 µM in the test with MT4 [17]; 10.4 µM in the test with CEM-SS [19]; 4.9 µM in the test on CEM-SS [6]; 2.9 µM with MT4 [21]; 3.3 µM in the test on MT4 [22]; 0.25 µM in test [2].
In test [2], `CCC1(c2ccccc2)C(=O)c2cccn2-c2ccccc2S1(=O)=O` (stereo unspecified) gave an IC50 above 300 µM.
In test [2], `O=C1c2cccn2-c2cc3ccccc3cc2OC1c1ccccc1` (stereo unspecified) showed an IC50 above 300 µM.
Turning to `CCCC1(c2ccccc2)Oc2ccccc2-n2cccc2C1=O` (stereo unspecified), the values for the IC50 (in the test on CEM-SS [6]; in test [2]) were above 150 µM and 500 µM, respectively.
Regarding `C=CCC1(c2ccccc2)Oc2ccccc2-n2cccc2C1=O` (stereo unspecified), the IC50 with CEM-SS [6] was 6.4 µM; in test [2], 25 µM. The EC50 in test [9] stood at 0.71 µM. For the same compound, in test [11], the SI amounted to 9.
On to `O=C1c2cccn2-c2ccccc2SC1c1ccccc1` (stereo unspecified), for which the half-maximal inhibitory concentration (IC50) stood at 18.3 µM in the test with CEM-SS [6] and 100 µM in test [2].
`O=C1c2cccn2-c2ccccc2OC1c1ccccc1` (stereo unspecified) came in with an IC50 in test [2] above 300 µM.
In test [2], `CC1(c2ccccc2)Sc2ccccc2-n2cccc2C1=O` (stereo unspecified) returned a half-maximal inhibitory concentration (IC50) of 5 µM. In test [9], this compound came in with an EC50 of 0.81 µM.
In the case of `CCCC1(CC)Oc2ccccc2-n2cccc2C1=O` (stereo unspecified), inhibition in test [2] was half-maximal at 10 µM (IC50).
In the case of `O=C1c2cccn2-c2ccccc2OC1(CC1CC1)c1ccccc1` (stereo unspecified), the IC50 in the test on CEM-SS [6] is 11.8 µM; in test [2] it was above 500 µM.
Consider `CCC1Oc2ccccc2-n2cccc2C1=O` (stereo unspecified), for which the midpoint of inhibition in test [2], the IC50, lay at 100 µM.
In the test with CEM-SS [6], `CCC1(CC=C(C)C)Oc2ccccc2-n2cccc2C1=O` (stereo unspecified) showed a half-inhibitory concentration (IC50) of 45.2 µM. This compound also returned an EC50 in test [9] of 1.35 µM. In addition, the SI in test [11] came to 35.
Turning to `CCC1(c2ccccc2)C(=O)c2cccn2-c2ccccc2[S+]1[O-]` (stereo unspecified), the half-inhibitory concentration (IC50) in [2] was determined as 500 µM.
With `CCC1(c2ccccc2)Oc2cc3ccccc3cc2-n2cccc2C1=O` (stereo unspecified), the half-inhibitory concentration (IC50) in [2] stood at 150 µM. Against the preceding compound, the IC50 is about 3.3-fold lower.
In test [26], `CCOC1=C(c2ccccc2)Oc2ccccc2-n2cccc21` registered an IC50 above 300 µM.
As for `CC(C)=CCC1(c2ccccc2)Oc2ccccc2-n2cccc2C1=O` (stereo unspecified), the half-maximal inhibitory concentration (IC50) was 120 µM in the test on CEM-SS [6] and above 500 µM in test [2].
In the case of `CCC1(c2ccccc2)Sc2cccc(Cl)c2-n2cccc2C1=O` (stereo unspecified), the results for the IC50 result in test [27] and in test [2] were “Not Active” and 600 µM, respectively.
`CC1(c2ccccc2)Oc2ccccc2-n2cccc2C1=O` (stereo unspecified): the results for the IC50 (in the test with CEM-SS [6]; in test [2]) were 6.9 µM and 10 µM, respectively. In test [9], this compound came in with an EC50 of 0.35 µM. In addition, in [11], the SI came out at 19.7.
`Cc1cn([C@H]2C[C@H](N=[N+]=[N-])[C@@H](CO)O2)c(=O)[nH]c1=O` [ZIDOVUDINE] registered an IC50 in the test with CEM-SS [6] above 1 µM. Besides, the EC50 in the test on CEM-SS [28] was determined as 0.0019 µM. Besides, the SI in test [11] was determined as 526.
